Assay results: PubChem BioAssay
Active and inactive are the calls of the source.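 Rule for the calls, unless noted: active = viability loss from added drug above about 55%, and viability with drug at most 40%, in both replicates (limit read from the data, passing the limit was not always enough); inconclusive = both conditions met in only one replicate; inactive = neither replicate meets both conditions.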

Key:
[1] = SK-BR-3 cell growth inhibitors, pilot screen, 24 h, human (AID 572;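 active = viability at or below 10% of carrier control in both of two separate runs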;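 note: compound exposure lasted between 18 and 24 h rather than exactly 24 h; 100% = carrier-treated control wells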); conditions: SK-BR-3 viability, CellTiter-Glo luminescence, at 10 µM, stronger effect = lower value
[2] = HUVEC growth inhibition – cell-based, human, primary screen (AID 575;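 active = viability at or below 30% in both replicate assays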;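 note: 100% = median of untreated cell wells with 0.1% DMSO on each plate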); conditions: HUVEC proliferation, CellTiter-Glo luminescence, 72 h; at 10 µM; stronger effect = lower value
How it was run: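 system = HUVEC primary cells | amount = 1250 cells/well | buffer or medium = supplemented EBM, 2% fetal bovine serum | dosing = single-point 10 µM, DMSO 0.1% final | times = 72 h compound incubation | detection = CTG luminescence | read-out = % viability relative to median vehicle-well signal on each plate | control set = vehicle and MePR control wells | format = collagen-coated 384-well format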

[3] = growth inhibitors of H69AR lung tumor, primary screen, human, duplicate replicates (AID 580;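 active = viability at or under a set limit in both replicates, limit being median viability minus 3 SD, cut at about 48% in these data, passing the limit was not always enough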;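 note: 100% = mean luminescence of untreated wells and 0% = no signal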); conditions: H69AR lung tumor cells viability, ATP luminescence, 72 h; at 10 µM; stronger effect = lower value
[4] = reversal of MRP1-mediated doxorubicin resistance, pilot screen, H69AR cells, doxorubicin co-treatment (AID 601); conditions: CellTiter-Glo, 72 h, at 10 µM; for differential viability (reversal): stronger effect = higher value
[5] = 384-well plate pilot, post-Golgi transport modulator project, inhibition of yeast transport mutant growth (AID 636; in the data active = inhibition above about 31%); conditions: absorbance 615 nm, about 18 h, stronger effect = higher value
[6] = growth suppression of yeast trafficking mutant, preliminary HTS, modulators of trafficking downstream of Golgi apparatus project, 1536-format plate, OD 615 nm (AID 637; in the data active = inhibition above about 30%); conditions: yeast transport mutant growth, absorbance 615 nm, 18 h; stronger effect = higher value
[7] = H69AR cells + 2 uM doxorubicin, measured here: viability with 2 uM doxorubicin, stronger effect = lower value
[8] = H69AR cells, compound alone cytotoxicity

| SMILES | viability [1] | viability [2] | viability [3] | differential viability (reversal) ([4]; H69AR cells + 2 uM doxorubicin) | viability [4, 7] [%] | viability [4, 8] [%] | inhibition [5] | inhibition [6] |
| --- | --- | --- | --- | --- | --- | --- | --- | --- |
| O=C(Nc1ncc2c(n1)CC(c1ccccc1)CC2=O)c1ccco1 (stereo not drawn) | 102% (inactive) | 98.3% (inactive) | 81.8% (inactive) | 5.16% (inactive) | 76.7 | 81.8 | -5.21% (inactive) | -0.16% (inactive) |
| CCOC(=O)C1C2C=CC3(CN(Cc4ccco4)C(=O)C13)O2 (stereo not drawn) | 97% (inactive) | 95.6% (inactive) | 96.5% (inactive) | 6.86% (inactive) | 89.7 | 96.5 | -6.99% (inactive) | 1.45% (inactive) |
| COc1ccc(NC(=O)Cn2nnc(-c3ccccc3F)n2)cc1Cl | 116% (inactive) | 104% (inactive) | 95.5% (inactive) | 3.27% (inactive) | 92.3 | 95.5 | -8.22% (inactive) | 0.18% (inactive) |
| O=C(CN1C(=O)CCS(=O)(=O)c2ccccc21)Nc1cccc(F)c1 | 115% (inactive) | 115% (inactive) | 106% (inactive) | 9.57% (inactive) | 96.5 | 106 | 3.65% (inactive) | -1.09% (inactive) |
| CCOC(=O)Nc1nnc(-c2ccccc2OC)s1 | 86% (inactive) | 98.2% (inactive) | 93.9% (inactive) | 0.53% (inactive) | 93.3 | 93.9 | -0.14% (inactive) | -4.68% (inactive) |
| COCCNC(=O)C(c1cccs1)N(C(=O)Cn1nnc2ccccc21)c1ccccc1 (stereo not drawn) | 97% (inactive) | 107% (inactive) | 97.2% (inactive) | 3.17% (inactive) | 94 | 97.2 | -2.34% (inactive) | -5.9% (inactive) |
| Cn1c(NC(=O)c2cccc(Cn3cc(Cl)cn3)c2)nc2ccccc21 | 83% (inactive) | 72.4% (inactive) | 68.9% (inactive) | 0.885% (inactive) | 68 | 68.9 | -4.93% (inactive) | -2.79% (inactive) |
| O=C(CSc1nnc(-c2ccco2)n1CC1CCCO1)N1CCCCC1 (stereo not drawn) | 94% (inactive) | 106% (inactive) | 97.6% (inactive) | 4.84% (inactive) | 92.7 | 97.6 | -3.6% (inactive) | 0.36% (inactive) |
| CCOC(=O)Cn1nnnc1CN(Cc1ccc(OC)cc1)Cc1cc2cc(C)ccc2[nH]c1=O | 101% (inactive) | 101% (inactive) | 94.3% (inactive) | -0.605% (inactive) | 94.9 | 94.3 | -1.33% (inactive) | 4.55% (inactive) |
| CC1CN(CC(O)COc2ccccc2C(C)(C)C)CC(C)O1 (stereo not drawn) | 130% (inactive) | 114% (inactive) | 78% (inactive) | -11.3% (inactive) | 89.3 | 78 | -0.26% (inactive) | 0.49% (inactive) |
| Cc1cc(Br)c(S(=O)(=O)n2nnc3ccccc32)cc1C | 107% (inactive) | 101% (inactive) | 81.8% (inactive) | -4.02% (inactive) | 85.8 | 81.8 | -8.22% (inactive) | 5.09% (inactive) |
| COc1ccc(Nc2nc(-c3sc(N)nc3C)cs2)cc1 | 93% (inactive) | 92.9% (inactive) | 80.2% (inactive) | -5.13% (inactive) | 85.3 | 80.2 | -8.24% (inactive) | 0.73% (inactive) |
| CCN=C1SC(CC(=O)Nc2ccccc2OCC)C(=O)N1CC (stereo not drawn) | 96% (inactive) | 94.3% (inactive) | 94.5% (inactive) | 8.11% (inactive) | 86.4 | 94.5 | -2.05% (inactive) | -2.74% (inactive) |
| COc1cccc(NC(=O)COC(=O)c2cccnc2)c1 | 91% (inactive) | 83.9% (inactive) | 91.1% (inactive) | 5.84% (inactive) | 85.3 | 91.1 | -4.93% (inactive) | 4.35% (inactive) |
| O=C(Nc1ccc(NC(=O)c2ccco2)nc1)c1cccnc1 | 102% (inactive) | 121% (inactive) | 88.7% (inactive) | -1.89% (inactive) | 90.6 | 88.7 | -7.4% (inactive) | 0.65% (inactive) |
| Cc1nc2cc(C(=O)O)ccc2n1-c1ccc(F)cc1F | 120% (inactive) | 94.3% (inactive) | 101% (inactive) | 7.17% (inactive) | 93.7 | 101 | -4.42% (inactive) | 2.62% (inactive) |
| COc1cc(-c2nc(S(=O)(=O)c3ccc(C)cc3)c(N(C)C)o2)cc(OC)c1OC | 71% (inactive) | 93.2% (inactive) | 87.9% (inactive) | 1.51% (inactive) | 86.3 | 87.9 | -8.4% (inactive) | -1.09% (inactive) |
| COc1ccc(C(=O)CSc2nnc(-c3ccc(C)cc3)o2)cc1 | 97% (inactive) | 110% (inactive) | 86.4% (inactive) | -2.64% (inactive) | 89 | 86.4 | 4% (inactive) | 5.09% (inactive) |

| SMILES | viability [1] | viability [2] | viability [3] | differential viability (reversal) ([4]; H69AR cells + 2 uM doxorubicin) | viability [4, 7] [%] | viability [4, 8] [%] | inhibition [5] | inhibition [6] |
| --- | --- | --- | --- | --- | --- | --- | --- | --- |
| Cc1ccc(NC(=O)COC(=O)c2ccn(C)n2)cc1 | 76% (inactive) | 90.8% (inactive) | 87.2% (inactive) | 7.78% (inactive) | 79.4 | 87.2 | -2.74% (inactive) | -1.09% (inactive) |
| COCc1[nH]nc2c1C(c1cc(OC)c(O)c(OC)c1)C(C#N)=C(N)O2 (stereo not drawn) | 98% (inactive) | 102% (inactive) | 93% (inactive) | -2% (inactive) | 95 | 93 | -10.3% (inactive) | 4.03% (inactive) |
| COc1cc(S(=O)(=O)NC2CCCCC2C)ccc1Cl (stereo not drawn) | 83% (inactive) | 98.3% (inactive) | 92.4% (inactive) | -3.38% (inactive) | 95.8 | 92.4 | -7.81% (inactive) | 1.45% (inactive) |
| O=C(CN1CCN(c2ccc(F)cc2)CC1)OCc1ccccc1 | 95% (inactive) | 105% (inactive) | 92.6% (inactive) | 7.9% (inactive) | 84.7 | 92.6 | -4.4% (inactive) | 3.64% (inactive) |
| COC(=O)c1ccc(COc2ccc(C3C4=C(CCCC4=O)Nc4onc(C)c43)cc2)cc1 (stereo not drawn) | 104% (inactive) | 82.3% (inactive) | 94.7% (inactive) | 2.04% (inactive) | 92.7 | 94.7 | -5.19% (inactive) | -3.93% (inactive) |
| CCOC(=O)c1c(NC(=O)Cn2c(=O)oc3ccccc32)oc(C)c1C(C)=O | 81% (inactive) | 99.3% (inactive) | 101% (inactive) | 5.86% (inactive) | 95.1 | 101 | -1.23% (inactive) | -4.52% (inactive) |
| COC(=O)C1=C(C)Nc2ncnn2C1c1ccco1 (stereo not drawn) | 80% (inactive) | 91.8% (inactive) | 85.9% (inactive) | 4.73% (inactive) | 81.2 | 85.9 | -8.49% (inactive) | 4.91% (inactive) |
| Cc1ccccc1-n1c(SCc2c(C)noc2C)nnc1-c1ccncc1 | 92% (inactive) | 87.5% (inactive) | 87.4% (inactive) | 8.34% (inactive) | 79.1 | 87.4 | -3.78% (inactive) | -2% (inactive) |
| CCn1c(SCC(=O)Nc2ccccc2N2CCCCC2)nc2c1c(=O)n(C)c(=O)n2C | 113% (inactive) | 75.4% (inactive) | 73.9% (inactive) | 1.19% (inactive) | 72.7 | 73.9 | -6.13% (inactive) | 3.09% (inactive) |
| CCCNC(=O)C1CN(S(=O)(=O)c2ccccc2)CCN1S(=O)(=O)c1ccccc1 (stereo not drawn) | 103% (inactive) | 108% (inactive) | 99.2% (inactive) | 9.82% (inactive) | 89.4 | 99.2 | 4.42% (inactive) | 3.77% (inactive) |
| Cc1oc2cc3c(C(=O)OCCN(C)C)c(C)oc3cc2c1C(=O)OCCN(C)C | 92.5% (inactive) | 72.2% (inactive) | 90.4% (inactive) | -16.8% (inactive) | 107 | 90.4 | -3.95% (inactive) | -10% (inactive) |
| CC(C)OC(=O)c1ccc(NC(=O)C2C3CC4OC(=O)C2C4C3)cc1 (stereo not drawn) | 104% (inactive) | 91.8% (inactive) | 95.6% (inactive) | 7.04% (inactive) | 88.5 | 95.6 | -1.49% (inactive) | -4.91% (inactive) |
| CSC1=C(C#N)C(C)CC(=O)N1 (stereo not drawn) | 91% (inactive) | 107% (inactive) | 115% (inactive) | 9.97% (inactive) | 105 | 115 | -7.81% (inactive) | 2.18% (inactive) |
| O=C1NC(=O)C(CC(=O)N(c2ccccc2)C2(C(=O)NC3CCCC3)CCCCC2)N1 (stereo not drawn) | 99% (inactive) | 100% (inactive) | 97.2% (inactive) | 8.26% (inactive) | 88.9 | 97.2 | -8.36% (inactive) | 4.36% (inactive) |
| CCOC(=O)CSc1nnc(-c2ccc(NS(=O)(=O)c3ccc(C)cc3)cc2)o1 | 87% (inactive) | 56% (inactive) | 91.5% (inactive) | 5.14% (inactive) | 86.4 | 91.5 | -4.29% (inactive) | -5.67% (inactive) |
| Cc1cccc(CC(=O)Nc2c3c(nn2-c2cccc(Cl)c2)CS(=O)C3)c1 (stereo not drawn) | 104% (inactive) | 88.9% (inactive) | 85.2% (inactive) | -10.9% (inactive) | 96.1 | 85.2 | 1.3% (inactive) | -6.72% (inactive) |
| CCOc1cc(C(=O)Nc2ncccn2)cc(OCC)c1OCC | 117% (inactive) | 105% (inactive) | 87.5% (inactive) | 4.8% (inactive) | 82.7 | 87.5 | -2.86% (inactive) | 5.08% (inactive) |
| COc1ccc(S(=O)(=O)Nc2ccc(Cl)cn2)c(C)c1C | 100% (inactive) | 107% (inactive) | 88.5% (inactive) | 0.69% (inactive) | 87.8 | 88.5 | -0.93% (inactive) | 0% (inactive) |
